PAFAH1B2 inh – PAFAH1B2 (human) inhibition; P68402; actives 1.2% (n = 340,000); recombinant PAFAH1B2, FP-rhodamine activity probe, fluorescence polarization; inhibition, % at 3.39 µM; AID 492953;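 active means inhibition above the mean of all tested compounds plus 3 SD, cut at about 24% in these data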;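 further: 0% = enzyme with DMSO and 100% = wells lacking PAFAH1B2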
pPAFAH inh – inhibitors of human plasma PAF acetylhydrolase (pPAFAH); recombinant pPAFAH, FP-rhodamine probe fluorescence polarization; inhibition, % at 3.39 µM; actives 1.5% (n = 330,000); AID 463082;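 active means inhibition above the mean inhibition across the screen plus 3 SD, cut at about 25% in these data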;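 further: inhibitors block binding of the rhodamine activity-based probe so polarization drops; 0% = enzyme with DMSO and 100% = wells lacking pPAFAH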
Target sequence (Q13093 whole entry, looked up): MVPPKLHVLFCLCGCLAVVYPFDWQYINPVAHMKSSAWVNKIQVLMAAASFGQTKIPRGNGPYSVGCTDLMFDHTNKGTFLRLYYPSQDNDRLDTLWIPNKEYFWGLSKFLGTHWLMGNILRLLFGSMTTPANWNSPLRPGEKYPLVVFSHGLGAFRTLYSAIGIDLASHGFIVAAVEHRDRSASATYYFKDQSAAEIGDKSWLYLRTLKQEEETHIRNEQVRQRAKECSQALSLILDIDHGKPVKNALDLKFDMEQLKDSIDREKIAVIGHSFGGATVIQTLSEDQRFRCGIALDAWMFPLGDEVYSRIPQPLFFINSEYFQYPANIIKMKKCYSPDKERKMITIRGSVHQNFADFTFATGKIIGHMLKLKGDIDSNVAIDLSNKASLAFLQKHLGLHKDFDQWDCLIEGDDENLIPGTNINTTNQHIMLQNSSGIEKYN
PAFAH2 inh – inhibitors of human PAFAH2; Q99487; recombinant PAFAH2, FP-rhodamine activity probe, fluorescence polarization; inhibition, % at 3.39 µM; actives 0.99% (n = 340,000); AID 492956;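 active means inhibition above the mean over all tested compounds plus 3 SD, cut at about 30% in these data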;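 further: inhibitors block probe labeling of enzyme so polarization drops; 0% = enzyme with DMSO and 100% = wells lacking PAFAH2 protein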
RBBP9 inhibitor – human RBBP9 hydrolase inhibition; O75884; recombinant RBBP9, FP-Rh probe fluorescence polarization; inhibition, % at 7.94 µM; actives 0.2% (n = 220,000); AID 1515;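 active means inhibition above the campaign mean of all tested compounds plus 3 SD, cut at about 14% in these data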;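 further: plate controls were DMSO wells with RBBP9 for no effect and wells lacking RBBP9 protein for full effect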
Target sequence (O75884 whole entry, looked up): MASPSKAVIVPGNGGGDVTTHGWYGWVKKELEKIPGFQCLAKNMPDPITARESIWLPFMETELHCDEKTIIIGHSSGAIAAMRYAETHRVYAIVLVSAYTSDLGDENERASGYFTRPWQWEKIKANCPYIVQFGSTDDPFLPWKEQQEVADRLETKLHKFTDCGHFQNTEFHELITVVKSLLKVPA
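Test system: recombinant human RBBP9; Timing: 30 min then 45 min, 25 °C; Detection: fluorescence polarization; Control set: RBBP9 with DMSO as uninhibited control, no-protein wells as full inhibition; Compound dosing: one concentration, 7.94 µM nominal, 0.794% DMSO; Probe or stimulus: FP-Rh activity-based probe, 375 nM before mixing.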
PAFAH1B3 FP inh – inhibitors of human PAFAH1B3; AID 492972; actives 0.28% (n = 340,000); recombinant PAFAH1B3, FP-rhodamine probe, fluorescence polarization; inhibition, % at 3.39 µM;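 active means inhibition above the screen-wide average of all tested compounds plus 3 SD, cut at about 25% in these data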;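 further: 0% = enzyme with DMSO only and 100% = wells lacking PAFAH1B3 protein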
Numbers without * were called inactive; nt = not tested or not shown. An excerpt weighted towards active compounds, which were near 2.7% of everything screened.

SMILES	PAFAH1B2 inh	pPAFAH inh	PAFAH2 inh	RBBP9 inhibitor	PAFAH1B3 FP inh
COc1ccc(NC(=O)COC(=O)c2ccc(S(=O)(=O)N3CCCC3)cc2)cc1OC	5	-3	3	nt	4
CN1CCN(C2=C(Cl)C(=O)C(c3cnc(N4CCCCC4)s3)=C(Cl)C2=O)CC1	15	41*	10	3	18
CCC(=O)OC1(C)C(=O)C=C2C=C(c3ccc(C#N)cc3)OC=C2C1=O (stereo unspecified)	7	33*	11	nt	18
CCN(CC)c1ccc(/C=N/NC(=O)c2nnn(-c3nonc3N)c2C(C)C)c(O)c1	13	28*	11	nt	12
CNC(=O)N(O)C1N(C)C(=O)N(Cc2ccccc2)C1(C)C (stereo unspecified)	3	0	-2	-8	2
CCOc1ccc(NS(=O)(=O)c2cc3c4c(c2)CCN4C(=O)CC3)cc1	1	25*	2	nt	0
O=c1oc2c(-c3cccc(F)c3)cc(O)cc2s1	13	27*	-12	3	11
S=c1[nH]nc(CCc2ccccc2)n1-c1ccccc1	-2	4	-3	-6	0
O=C(Nn1nnnc1Nc1ccccc1)C12CC3CC(CC(C3)C1)C2	27*	5	4	-8	3
Clc1ccc(OCCSCc2nc3ccccc3[nH]2)cc1	31*	7	0	-3	1
O=C(Nc1nc(-c2ccccn2)cs1)C1CC1	2	-2	3	-8	5
CN(C)c1cccc(C(=O)Nc2cccc(F)c2)c1	5	3	-1	-8	-1
CC1CCN(S(=O)(=O)c2ccc3[nH]c(=O)c(=O)[nH]c3c2)CC1	60*	2	-8	-5	3
COc1cc(/C=N/NC(=O)c2sc3nc(C)cc(C)c3c2N)ccc1O	nt	31*	nt	0	nt
COc1ccc(NC(=O)CSc2n[nH]c(-c3ccncc3)n2)cc1Cl	2	-3	-9	nt	4
COc1ccc(C(=O)COC(=O)c2ccccc2C(=O)N(C)c2ccccc2)c(OC)c1	2	13	1	nt	3
COc1cc(S(=O)(=O)Nc2cccc(C)c2)ccc1NC(=O)c1ccncc1	1	33*	10	0	-4
O=C(O)CCCC(=O)Nc1ccc(Cl)cc1	5	1	1	-1	2
S=C(NCCCN1CCOCC1)Nc1ccc(Nc2ccccc2)cc1	3	3	7	-7	4
Cc1ccc(CO/N=C/C2=C(Cl)c3ccccc3CC2)cc1	5	3	-2	2	3
CCn1nc(C)c(CNC(=O)c2cc(COc3ccc(C)nc3)on2)c1C	1	2	8	nt	4
Nc1cc(C(=O)O)ccc1Nc1ccccc1	0	27*	2	-10	9
CC(O)[C@H]1CNC(=O)C(=O)N1CCC12CC3CC(CC(C3)C1)C2 (stereo partly specified)	25*	0	13	nt	10
Cc1cccc(OCCn2cc(/C=N/NC(=O)c3ccncc3)c3ccccc32)c1	7	28*	-15	-7	23
COc1ccc(N2Cc3ccccc3/C2=N\C(=O)Nc2ccccc2)cc1	1	-4	-6	-4	-5
SMILES	PAFAH1B2 inh	pPAFAH inh	PAFAH2 inh	RBBP9 inhibitor	PAFAH1B3 FP inh
Cc1ccc(NC(=O)CSc2nnc(-c3ccncc3)n2C)cc1S(=O)(=O)N1CCOCC1	6	0	1	-1	9
COc1ccc(-n2cc(-c3ccccc3)c3c(N4CC(C)OC(C)C4)ncnc32)cc1 (stereo unspecified)	-3	-2	-11	-6	11
CCN(CC)S(=O)(=O)c1ccc(N=Nc2c(N)[nH]c(=O)[nH]c2=O)cc1	1	0	4	-4	3
O=C(Nc1ccc(N2CCOCC2)cc1)C1(c2ccc(Cl)cc2)CCC1	80*	8	-2	-2	-4
COc1ccc(NC(=O)CCN2CCN(S(=O)(=O)c3ccc(Cl)cc3)CC2)cc1	25*	-6	6	-3	-2
COc1ccc(-c2nnc(C)c3nocc23)cc1	-2	25*	0	nt	0
S=c1[nH]nc(-c2cc(-c3ccccc3)n[nH]2)n1/N=C/c1c(Cl)cccc1Cl	0	17	24	-4	4
Cc1ccsc1C(=O)OCC(=O)Nc1ccc(Cl)cc1C(F)(F)F	3	33*	51*	-4	1
CCCCC[C@@H]1C=C(C(=O)O)[C@H](c2ccc(Br)cc2)N1S(=O)(=O)c1ccc(C)cc1	27*	4	4	nt	0
O=c1ccc(NS(=O)(=O)c2ccccc2)cn1Cc1ccc(Cl)c(Cl)c1	15	26*	5	-7	9
CC(Cc1ccccc1)NC(=O)CCCN1C(=O)c2ccccc2C1=O (stereo unspecified)	3	7	-2	nt	-3
N#Cc1c(NC(=O)CSc2ncnc3sccc23)oc(-c2ccco2)c1-c1ccco1	3	33*	22	-2	16
C/C(CC(=O)N1CCN(C=O)CC1)=N\NC(=O)c1ccc([N+](=O)[O-])cc1	0	1	-4	1	-3
NS(=O)(=O)c1cc(C(=O)OCC(=O)Nc2ccc(Cl)cc2[N+](=O)[O-])ccc1Cl	5	2	-6	3	11
N/C(=N\OC(=O)Cc1ccccc1)c1cccc(Br)c1	30*	0	5	-7	7
Cc1ccccc1C(=O)Nc1ccnn1C1CCN(Cc2cnn(C)c2)CC1	4	-2	-2	nt	5
O=[N+]([O-])c1ccccc1N/N=C/c1c[nH]c2ccccc12	4	25*	9	-1	12
CC(C)(C)NC(=O)NC(=O)COC(=O)CCC1CCCC1	6	31*	16	-9	-1
Cc1nc(S/C(=C\c2ccc(OCc3ccccc3Cl)cc2)C(=O)O)n[nH]1	17	19	27	-1	7
Cc1ccc(S(=O)(=O)/N=C2/C=C(Sc3ncn[nH]3)C(=O)c3ccccc32)c(C)c1	nt	6	nt	3	nt
Cc1ccc(CNn2cnnc2SCc2ccc(F)cc2)cc1	28*	4	4	2	8
C=C1C(=O)[C@@]23[C@H](O)C[C@@H]4C(C)(C)CC[C@H](O)[C@@]4(C)[C@@H]2CC[C@@H]1[C@H]3O	86*	4	0	-8	11
COCCN(CC1CCCN(C2Cc3ccccc3C2)C1)C(=O)CCSC (stereo unspecified)	-2	2	18	nt	9
O=S(=O)(NC(CO)Cc1ccccc1)c1cc(Cl)ccc1F (stereo unspecified)	15	nt	-3	nt	3
CCN(C(=O)CSc1ncccn1)C1CCS(=O)(=O)C1 (stereo unspecified)	3	0	-3	nt	-6
CCOC(=O)C1(CC2CCCCO2)CCN(Cc2ccccc2-c2ccco2)CC1 (stereo unspecified)	2	1	4	-6	-2
O=C1N[C@@H](Cc2c[nH]c3ccccc23)COC(=O)[C@@H](Cc2ccc(F)cc2)CC/C=C/C[C@@H]1CC(=O)N(CCO)Cc1ccccc1	34*	13	-1	nt	1
O=C1CCC(=O)N1c1ccccc1OS(=O)(=O)c1ccccc1	4	0	2	nt	2
Cn1cccc1CC(=O)NNC(=S)NC(=O)c1ccccc1Br	4	26*	0	-4	3

High-throughput results from PubChem BioAssay.
